In ChEMBL document CHEMBL4229363, “Design and synthesis of aryloxypropanolamine as β3-adrenergic receptor antagonist in cancer and lipolysis” (Eur J Med Chem, 2018):
Active and inactive are the calls of the source. The rule behind the calls is not given here.

Assays:
[1] = molecular target: Beta-2 adrenergic receptor (Homo sapiens, UniProt P07550); test: Antagonist activity at human beta2 adrenergic receptor expressed in HEK293 cells co-expressing Galpha16 assessed as inhibition of isoproterenol-induced intercellular calcium mobilization pre-incubated for 10 mins before isoproterenol addition by Fluo-4AM dye-based fluorescence assay; type: functional, cell-based; settings: read-out: EC50 (the source's name)
Outline: (§1)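 HEK293 cells stably co-expressing Gα16 and human β1, β2 or β3 receptor, seeded 24 h. Loaded with 2.00 µmol/L Fluo-4 AM in HBSS (BSA, glucose, 250 µmol/L sulfinpyrazone, pH 7.4) for 45 min at 37 °C. Compounds added for 10 min at room temperature, then isoproterenol dispensed. Calcium fluorescence read at ex 485/em 525 nm. IC50 taken from dose-response curves.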

[2] = molecular target: Beta-1 adrenergic receptor (Homo sapiens, UniProt P08588); test: Antagonist activity at human beta1 adrenergic receptor expressed in HEK293 cells co-expressing Galpha16 assessed as inhibition of isoproterenol-induced intercellular calcium mobilization pre-incubated for 10 mins before isoproterenol addition by Fluo-4AM dye-based fluorescence assay; type: functional, cell-based; settings: read-out: EC50 (the source's name); outline: as §1
[3] = molecular target: T1, Beta-3 adrenergic receptor (Homo sapiens, UniProt P13945); test: (§2) Antagonist activity at human beta3 adrenergic receptor expressed in HEK293 cells co-expressing Galpha16 assessed as inhibition of isoproterenol-induced intercellular calcium mobilization pre-incubated for 10 mins before isoproterenol addition by Fluo-4AM dye-based fluorescence assay; type: functional, cell-based; settings: read-out: EC50 (the source's name); outline: as §1
Target sequence in this assay (P13945 whole entry): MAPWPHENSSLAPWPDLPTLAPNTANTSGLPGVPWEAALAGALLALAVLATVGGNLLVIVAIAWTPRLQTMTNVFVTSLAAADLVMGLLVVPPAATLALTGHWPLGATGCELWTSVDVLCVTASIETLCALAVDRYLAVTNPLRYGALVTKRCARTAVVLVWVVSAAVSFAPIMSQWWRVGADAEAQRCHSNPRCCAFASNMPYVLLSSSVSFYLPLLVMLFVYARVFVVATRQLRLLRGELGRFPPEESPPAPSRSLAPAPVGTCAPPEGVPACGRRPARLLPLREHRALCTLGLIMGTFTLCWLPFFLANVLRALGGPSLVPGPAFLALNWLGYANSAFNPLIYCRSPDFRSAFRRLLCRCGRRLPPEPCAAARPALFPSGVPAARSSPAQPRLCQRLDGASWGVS

Homo sapiens [4] = species on record: Homo sapiens; test: Selectivity index, ratio of EC50 for human beta1 adrenergic receptor to EC50 for human beta3 adrenergic receptor
Homo sapiens [5] = species on record: Homo sapiens; test: Selectivity index, ratio of EC50 for human beta2 adrenergic receptor to EC50 for human beta3 adrenergic receptor
Mus musculus [6] = test: Antilipolytic activity against mouse C26 cells xenografted in BALB/c mouse assessed as reduction in lipolysis of body fat by measuring glycerol content in serum at 2.5 mg/kg, ip dosed daily for 13 days; type: functional, organism-based
Mus musculus [7] = test: Antitumor activity against mouse C26 cells xenografted in BALB/c mouse assessed as decrease in tumor volume at 2.5 mg/kg, ip dosed daily for 13 days; type: functional, organism-based
[8] = molecular target: T1, Beta-3 adrenergic receptor; test: as §2, with “Potency index, ratio of EC50 for L-748,337 to EC50 for test compound for antagonist” for “Antagonist”; type: functional, cell-based
Target sequence in this assay (P13945 whole entry, looked up): as the sequence (P13945 whole entry) above

Mus musculus [9] = test: Inhibition of tumor-induced body weight loss in BALB/c mouse xenografted with mouse C26 cells assessed as reduction in body weight at 2.5 mg/kg, ip dosed daily for 13 days (reference value: 8.3%); type: functional; parameters: scale not given: the % may be the effect or the level left
[10] = molecular target: Beta-3 adrenergic receptor (Mus musculus) (UniProt P25962); test: Antagonist activity at beta3 adrenergic receptor in mouse 3T3L1 cells assessed as inhibition of isoproterenol-induced lipolysis by measuring glycerol accumulation after 2 hrs; type: functional, cell-based
Outline: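 3T3-L1 preadipocytes were grown on gelatin to confluence, then differentiated with 10 µg/ml insulin, 1 µM dexamethasone and 0.5 mM IBMX for 48 hr, followed by insulin alone for 48 hr. Mature adipocytes were washed and given phenol red-free DMEM with 2% fatty acid-free BSA and 1 µM isoproterenol ± antagonist for 2 hr. Glycerol in cleared medium was read by kit at 550 nm. Mean ± SE, three independent experiments.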

Homo sapiens [11] = species on record: Homo sapiens; test: Selectivity ratio of EC50 for displacement of [125I]iodocyanopindolol for human beta2 adrenergic receptor expressed in CHO dhfr cell membranes to EC50 for displacement of [125I]iodocyanopindolol from human beta3 adrenergic receptor expressed in CHO dhfr cell membranes
Homo sapiens [12] = species on record: Homo sapiens; test: Selectivity ratio of EC50 for displacement of [125I]iodocyanopindolol for human beta1 adrenergic receptor expressed in CHO dhfr cell membranes to EC50 for displacement of [125I]iodocyanopindolol from human beta3 adrenergic receptor expressed in CHO dhfr cell membranes

Beta-1 adrenergic receptor, sequence (P08588 whole entry): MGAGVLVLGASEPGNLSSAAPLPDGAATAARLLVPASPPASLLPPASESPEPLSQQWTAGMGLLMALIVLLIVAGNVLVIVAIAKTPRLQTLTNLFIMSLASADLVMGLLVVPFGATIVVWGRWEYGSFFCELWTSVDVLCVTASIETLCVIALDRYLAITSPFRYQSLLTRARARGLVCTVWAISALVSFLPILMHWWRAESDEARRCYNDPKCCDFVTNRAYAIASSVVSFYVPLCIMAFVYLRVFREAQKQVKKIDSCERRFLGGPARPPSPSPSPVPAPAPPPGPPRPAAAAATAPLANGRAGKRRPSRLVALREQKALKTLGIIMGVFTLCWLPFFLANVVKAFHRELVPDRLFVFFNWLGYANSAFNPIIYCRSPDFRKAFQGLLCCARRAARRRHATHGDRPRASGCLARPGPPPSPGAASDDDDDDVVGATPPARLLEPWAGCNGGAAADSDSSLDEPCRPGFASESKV
Beta-3 adrenergic receptor (Mus musculus), sequence (P25962 whole entry): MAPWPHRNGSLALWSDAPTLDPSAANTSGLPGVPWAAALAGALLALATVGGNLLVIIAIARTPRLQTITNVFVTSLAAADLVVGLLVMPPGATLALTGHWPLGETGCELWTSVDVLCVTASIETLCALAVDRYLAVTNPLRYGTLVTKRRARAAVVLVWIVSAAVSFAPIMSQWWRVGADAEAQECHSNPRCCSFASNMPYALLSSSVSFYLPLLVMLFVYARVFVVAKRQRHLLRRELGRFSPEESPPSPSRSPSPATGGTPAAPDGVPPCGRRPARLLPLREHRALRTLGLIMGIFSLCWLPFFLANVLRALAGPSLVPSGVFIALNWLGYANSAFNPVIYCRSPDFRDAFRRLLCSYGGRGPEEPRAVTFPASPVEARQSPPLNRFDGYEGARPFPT
Beta-2 adrenergic receptor, sequence (P07550 whole entry): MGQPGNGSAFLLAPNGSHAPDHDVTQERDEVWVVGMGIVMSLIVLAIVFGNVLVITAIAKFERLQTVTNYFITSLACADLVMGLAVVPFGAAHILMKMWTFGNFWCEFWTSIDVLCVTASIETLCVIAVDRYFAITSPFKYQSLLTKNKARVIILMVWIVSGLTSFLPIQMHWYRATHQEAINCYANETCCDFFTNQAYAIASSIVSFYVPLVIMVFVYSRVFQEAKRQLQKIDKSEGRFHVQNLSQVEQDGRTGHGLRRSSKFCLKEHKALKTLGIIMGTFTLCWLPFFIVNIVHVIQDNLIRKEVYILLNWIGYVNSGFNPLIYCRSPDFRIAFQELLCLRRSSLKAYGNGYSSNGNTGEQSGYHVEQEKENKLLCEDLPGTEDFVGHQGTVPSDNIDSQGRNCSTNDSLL

`CCc1ccccc1OC[C@@H](O)CNCCc1ccc(NC(=O)Cc2ccccc2)cc1` showed an IC50 [1] of 281 nM, an IC50 [2] of 36.8 nM and an IC50 [3] of 8.68 nM.
`CCc1ccccc1OC[C@@H](O)CNCCc1ccc(NC(=O)c2ccccc2)cc1` was tested, and the IC50 [1] was 294 nM, the IC50 [2] was 124 nM and the IC50 [3] was 7.7 nM.
Compound `COC(=O)Nc1ccccc1NC(=O)Nc1ccc(CCNC[C@H](O)COc2cccc3[nH]ccc23)cc1` has an IC50 [3] of 2.62 nM.
With `O=C(Nc1ccccc1)Nc1ccc(CCNC[C@H](O)COc2cccc3[nH]ccc23)cc1` the Ratio EC50 (Homo sapiens [4]) was 6, the Ratio EC50 (Homo sapiens [5]) was 100 and the Activity (Mus musculus [6]) was “Active”. The IC50 [1] was 52.2 nM, the Activity (Mus musculus [7]) was “Active” and the IC50 [2] was 2.88 nM. The Ratio EC50 [8] was 23, the Activity (Mus musculus [9]) was 4.6% and the inhibition [10] was “Active”. The IC50 [3] was 0.512 nM.
`COc1ccc(NC(=O)Nc2ccc(CCNC[C@H](O)COc3cccc4[nH]ccc34)cc2)cc1` was tested, and the inhibition [10] was “Active” and the IC50 [3] was 1.49 nM.
Compound `COC(=O)Nc1cccc(NC(=O)Nc2ccc(CCNC[C@H](O)COc3cccc4[nH]ccc34)cc2)c1` has an IC50 [3] of 1.65 nM.
In the case of `COC(=O)Nc1ccc(NC(=O)Nc2ccc(CCNC[C@H](O)COc3cccc4[nH]ccc34)cc2)cc1`, the inhibition [10] is reported as “Active” and the IC50 [3] is reported as 1.42 nM.
`CC(=O)NCc1cccc(OC[C@@H](O)CNCCc2ccc(NS(=O)(=O)Nc3ccccc3)cc2)c1` was tested, and the IC50 [1] was 8430 nM, the IC50 [2] was 224 nM and the IC50 [3] was 3.41 nM.
`O=C(NCCc1ccccc1)Nc1ccc(CCNC[C@H](O)COc2cccc3[nH]ccc23)cc1` was tested, and the inhibition [10] was “Active” and the IC50 [3] was 2.15 nM.
In the case of `CC(=O)NCc1cccc(OC[C@@H](O)CNCCc2ccc(NC(=O)c3ccccc3)cc2)c1`, the IC50 [1] is reported as 6060 nM, the IC50 [2] is reported as 100000 nM and the IC50 [3] is reported as 7.81 nM.
`O=C(Nc1ccc(CCNC[C@H](O)COc2cccc3[nH]ccc23)cc1)Nc1ccccc1F` gave an IC50 [3] of 3.58 nM.
`CCCCCC(=O)Nc1cccc(NC(=O)Nc2ccc(CCNC[C@H](O)COc3cccc4[nH]ccc34)cc2)c1` was tested, and the IC50 [3] was 1.78 nM.
`O=S(=O)(Nc1ccc(CCNC[C@H](O)COc2cccc3[nH]ccc23)cc1)c1ccccc1` was tested, and the IC50 [1] was 353 nM, the IC50 [2] was 14.8 nM and the IC50 [3] was 2.09 nM.
`CCc1ccccc1OC[C@@H](O)CNCCc1ccc(NS(=O)(=O)c2ccccc2)cc1` was tested, and the IC50 [1] was 954 nM, the IC50 [2] was 299 nM and the IC50 [3] was 11.1 nM.
With `O=C(Nc1ccc(F)cc1)Nc1ccc(CCNC[C@H](O)COc2cccc3[nH]ccc23)cc1` the inhibition [10] was “Active” and the IC50 [3] was 2.49 nM.
`O=C(Nc1ccc(CCNC[C@H](O)COc2cccc3[nH]ccc23)cc1)c1ccccc1` gave an IC50 [1] of 118 nM, an IC50 [2] of 36 nM and an IC50 [3] of 1.42 nM.
In the case of `CC(=O)NCc1cccc(OC[C@@H](O)CNCCc2ccc(NC(=O)Cc3ccccc3)cc2)c1`, the IC50 [1] is reported as 15900 nM, the IC50 [2] is reported as 6200 nM and the IC50 [3] is reported as 4.58 nM.
Compound `CCCCCC(=O)Nc1ccc(NC(=O)Nc2ccc(CCNC[C@H](O)COc3cccc4[nH]ccc34)cc2)cc1` has an IC50 [3] of 10.4 nM.
With `CCc1ccccc1OC[C@@H](O)CNCCc1ccc(NC(=O)Nc2ccccc2)cc1` the IC50 [1] was 1420 nM, the IC50 [2] was 426 nM and the IC50 [3] was 55.5 nM.
For `CC(C)NC(=O)Nc1ccc(CCNC[C@H](O)COc2cccc3[nH]ccc23)cc1`, the inhibition [10] was “Active” and the IC50 [3] was 1.03 nM.
With `CCCCCC(=O)Nc1ccccc1NC(=O)Nc1ccc(CCNC[C@H](O)COc2cccc3[nH]ccc23)cc1` the IC50 [3] was 2.08 nM.
For `COc1ccccc1NC(=O)Nc1ccc(CCNC[C@H](O)COc2cccc3[nH]ccc23)cc1`, the IC50 [3] was 8.44 nM.
With `CC(=O)NCc1cccc(OC[C@@H](O)CNCCc2ccc(NS(=O)(=O)c3ccccc3)cc2)c1` the inhibition [10] was “Active”, the Ratio EC50 (Homo sapiens [11]) was 45 and the Ratio EC50 (Homo sapiens [12]) was over 90.
`COc1cccc(NC(=O)Nc2ccc(CCNC[C@H](O)COc3cccc4[nH]ccc34)cc2)c1` showed an IC50 [3] of 4.62 nM.
With `O=C(Nc1ccc(CCNC[C@H](O)COc2cccc3[nH]ccc23)cc1)NC1CCCCC1` the inhibition [10] was “Active” and the IC50 [3] was 2.89 nM.
`O=C(Cc1ccccc1)Nc1ccc(CCNC[C@H](O)COc2cccc3[nH]ccc23)cc1` was tested, and the IC50 [1] was 83.1 nM, the IC50 [2] was 7.64 nM and the IC50 [3] was 1.09 nM.
In the case of `CC(=O)NCc1cccc(OC[C@@H](O)CNCCc2ccc(NC(=O)Nc3ccccc3)cc2)c1`, the IC50 [1] is reported as 9840 nM, the IC50 [2] is reported as 12700 nM and the IC50 [3] is reported as 4.7 nM.
In the case of `O=C(Nc1ccc(CCNC[C@H](O)COc2cccc3[nH]ccc23)cc1)Nc1cccc(F)c1`, the IC50 [3] is reported as 2.93 nM.
